Data on 40 molecules can be found in ChEMBL document CHEMBL1146308 (Bioorg Med Chem, 2007).

For assay [1], the target named is T1, Acetylcholinesterase (Rattus norvegicus, UniProt P37136).
T1 sequence (P37136 whole entry): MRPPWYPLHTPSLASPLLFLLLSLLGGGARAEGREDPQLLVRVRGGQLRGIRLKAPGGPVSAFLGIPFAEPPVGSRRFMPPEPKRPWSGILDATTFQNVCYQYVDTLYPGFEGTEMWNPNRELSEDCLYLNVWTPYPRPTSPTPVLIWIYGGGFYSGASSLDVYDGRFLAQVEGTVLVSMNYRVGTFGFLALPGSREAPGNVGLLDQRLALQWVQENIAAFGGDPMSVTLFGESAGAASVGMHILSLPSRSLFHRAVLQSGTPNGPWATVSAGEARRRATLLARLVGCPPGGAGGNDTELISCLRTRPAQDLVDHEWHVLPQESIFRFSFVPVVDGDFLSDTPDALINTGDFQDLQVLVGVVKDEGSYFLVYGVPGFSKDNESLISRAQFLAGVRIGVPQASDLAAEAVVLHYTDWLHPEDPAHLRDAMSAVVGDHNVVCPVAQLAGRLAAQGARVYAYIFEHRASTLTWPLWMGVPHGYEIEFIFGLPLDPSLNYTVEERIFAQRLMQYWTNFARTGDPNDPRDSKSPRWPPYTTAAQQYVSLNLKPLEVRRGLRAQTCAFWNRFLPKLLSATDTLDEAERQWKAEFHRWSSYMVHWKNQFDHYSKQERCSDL
Put plainly: Inhibition of AChE in rat cortex […].

The target in assay [2] is Butyrylcholinesterase (Rattus norvegicus, UniProt Q9JKC1). Put plainly: Inhibition of BuChE in rat serum. The assay is classed as cell-free. In outline: (§1)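 Modified Ellman colorimetric cholinesterase assay. The AChE source was rat cortex homogenate and the BuChE source was rat serum. Inhibition was measured against each enzyme, and selectivity was taken as the BuChE IC50 over the AChE IC50.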
Sequence of Butyrylcholinesterase (Q9JKC1 whole entry): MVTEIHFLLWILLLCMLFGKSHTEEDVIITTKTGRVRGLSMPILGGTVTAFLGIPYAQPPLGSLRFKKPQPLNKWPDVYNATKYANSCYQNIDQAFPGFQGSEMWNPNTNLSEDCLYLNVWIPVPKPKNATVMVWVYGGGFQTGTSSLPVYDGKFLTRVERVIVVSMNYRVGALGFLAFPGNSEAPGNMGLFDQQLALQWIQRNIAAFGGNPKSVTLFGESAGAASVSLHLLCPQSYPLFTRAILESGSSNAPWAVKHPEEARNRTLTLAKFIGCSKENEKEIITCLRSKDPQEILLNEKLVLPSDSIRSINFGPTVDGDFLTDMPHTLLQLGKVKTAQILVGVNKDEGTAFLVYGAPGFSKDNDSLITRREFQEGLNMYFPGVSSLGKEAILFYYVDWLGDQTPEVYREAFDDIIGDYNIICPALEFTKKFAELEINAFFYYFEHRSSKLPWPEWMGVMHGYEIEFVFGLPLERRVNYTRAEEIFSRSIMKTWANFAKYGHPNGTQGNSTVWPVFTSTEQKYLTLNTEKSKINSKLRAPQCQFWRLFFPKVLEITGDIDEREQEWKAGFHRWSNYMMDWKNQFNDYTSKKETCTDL

For assay [3], the species on record is Rattus norvegicus. Put plainly: Selectivity ratio of IC50 for rat BuChE to rat IC50 for AchE. Summed up:
as §1

SMILES strings stand for the structures. Bounds are passed on as bounds.

Take `CC1=C[C@H]2Cc3[nH]c(=O)ccc3[C@@]3(C1)[C@@H]2CCCN3CCN(C)CCCCCCN(C)CCN1CCC[C@@H]2[C@H]3C=C(C)C[C@]21c1ccc(=O)[nH]c1C3`: the midpoint of inhibition in assay [1], the IC50, lay at 78.4 nM.
As for `CC1=C[C@H]2Cc3[nH]c(=O)ccc3[C@@]3(C1)[C@@H]2CCCN3C(=O)CCN(C)CCCCCCN(C)CCC(=O)N1CCC[C@@H]2[C@H]3C=C(C)C[C@]21c1ccc(=O)[nH]c1C3`, the values for the IC50 in assay [1] and in assay [2] were 35.9 nM and 67900 nM, respectively. Further, the Ratio IC50 in assay [3] turned out to be 1890.
`CC1=C[C@H]2Cc3[nH]c(=O)ccc3[C@@]3(C1)[C@@H]2CCCN3CCCN(C)CCCCCCCCCCN(C)CCCN1CCC[C@@H]2[C@H]3C=C(C)C[C@]21c1ccc(=O)[nH]c1C3` gave an IC50 in assay [1] of 26.2 nM.
As to `CC1=C[C@H]2Cc3[nH]c(=O)ccc3[C@@]3(C1)[C@@H]2CCCN3CCN1CCCN(CCN2CCC[C@@H]3[C@H]4C=C(C)C[C@]32c2ccc(=O)[nH]c2C4)CC1`, the Ratio IC50 in assay [3] amounted to 573.
As for `CC1=C[C@H]2Cc3[nH]c(=O)ccc3[C@@]3(C1)[C@@H]2CCCN3C(=O)CN(CC(=O)N1CCC[C@@H]2[C@H]3C=C(C)C[C@]21c1ccc(=O)[nH]c1C3)C1CC1`, in assay [1], 1000 nM corresponded to half-maximal inhibition (IC50).
Take `CC1=C[C@H]2Cc3[nH]c(=O)ccc3[C@@]3(C1)[C@@H]2CCCN3CCCN(C)CCCCCCCCN(C)CCCN1CCC[C@@H]2[C@H]3C=C(C)C[C@]21c1ccc(=O)[nH]c1C3`: the IC50 in assay [1] amounted to 40.6 nM. This IC50 lies about 25-fold lower than the previous one.
Molecule `CC1=C[C@H]2Cc3[nH]c(=O)ccc3[C@@]3(C1)[C@@H]2CCCN3CCN(C)CCCN(C)CCN1CCC[C@@H]2[C@H]3C=C(C)C[C@]21c1ccc(=O)[nH]c1C3` showed an IC50 in assay [1] of 416 nM. Compared with the last molecule, the IC50 is about 10-fold higher.
As to `CC1=C[C@H]2Cc3[nH]c(=O)ccc3[C@@]3(C1)[C@@H]2CCCN3C(=O)CN(C)CCCCCCCCN(C)CC(=O)N1CCC[C@@H]2[C@H]3C=C(C)C[C@]21c1ccc(=O)[nH]c1C3`, the results for the IC50 in assay [1] and in assay [2] were 50.8 nM and 65400 nM, respectively. Also, the Ratio IC50 in assay [3] was determined as 1290.
The molecule `CC1=C[C@H]2Cc3[nH]c(=O)ccc3[C@@]3(C1)[C@@H]2CCCN3CCCN1CCN(CCCN2CCC[C@@H]3[C@H]4C=C(C)C[C@]32c2ccc(=O)[nH]c2C4)CC1` gave an IC50 in assay [1] of 202 nM. In other words, the sub-micromolar range.
On the same count and under the same terms, for `CC1=C[C@H]2Cc3[nH]c(=O)ccc3[C@@]3(C1)[C@@H]2CCCN3CCN(CCN1CCC[C@@H]2[C@H]3C=C(C)C[C@]21c1ccc(=O)[nH]c1C3)C1CC1` the value was 695 nM.
`CC1=C[C@H]2Cc3[nH]c(=O)ccc3[C@]3(C1)NCCC[C@H]23`: the Ratio IC50 in assay [3] was found to be 12.
In assay [1], `CC1=C[C@H]2Cc3[nH]c(=O)ccc3[C@@]3(C1)[C@@H]2CCCN3CCN(C)CCN(C)CCN1CCC[C@@H]2[C@H]3C=C(C)C[C@]21c1ccc(=O)[nH]c1C3` displayed an IC50 of 3480 nM. In other words, the single-digit micromolar range.
With `CC1=C[C@H]2Cc3[nH]c(=O)ccc3[C@@]3(C1)[C@@H]2CCCN3C(=O)CN(C)CCCN(C)CC(=O)N1CCC[C@@H]2[C@H]3C=C(C)C[C@]21c1ccc(=O)[nH]c1C3`, the IC50 turned out to be 471 nM in assay [1] and 60000 nM in assay [2]. For the same molecule, the Ratio IC50 in assay [3] is 127.
For the molecule `CC1=C[C@H]2Cc3[nH]c(=O)ccc3[C@@]3(C1)[C@@H]2CCCN3C(=O)CN1CCCN(CC(=O)N2CCC[C@@H]3[C@H]4C=C(C)C[C@]32c2ccc(=O)[nH]c2C4)CC1`, in assay [1], the IC50 is 204 nM. Further, the Ratio IC50 in assay [3] was 838.
`CC1=C[C@H]2Cc3[nH]c(=O)ccc3[C@@]3(C1)[C@@H]2CCCN3C(=O)CN(C)CCCCCCCCCCCCN(C)CC(=O)N1CCC[C@@H]2[C@H]3C=C(C)C[C@]21c1ccc(=O)[nH]c1C3` had an IC50 in assay [1] of 53.4 nM.
For `CC1=C[C@H]2Cc3[nH]c(=O)ccc3[C@@]3(C1)[C@@H]2CCCN3CCN1CCN(CN2CCC[C@@H]3[C@H]4C=C(C)C[C@]32c2ccc(=O)[nH]c2C4)CC1`, the results for the half-inhibitory concentration (IC50) in assay [1] and in assay [2] were 407 nM and 192000 nM, respectively. Moreover, in assay [3], the Ratio IC50 was found to be 472.
Molecule `CC1=C[C@H]2Cc3[nH]c(=O)ccc3[C@@]3(C1)[C@@H]2CCCN3C(=O)CCN1CCCN(CCC(=O)N2CCC[C@@H]3[C@H]4C=C(C)C[C@]32c2ccc(=O)[nH]c2C4)CC1` had an IC50 in assay [1] of 179 nM.
The same measure, in the same setting: for `CC1=C[C@H]2Cc3[nH]c(=O)ccc3[C@@]3(C1)[C@@H]2CCCN3CCCN(C)CCCCCCN(C)CCCN1CCC[C@@H]2[C@H]3C=C(C)C[C@]21c1ccc(=O)[nH]c1C3` the value was 33.6 nM.
Turning to `CC1=C[C@H]2Cc3[nH]c(=O)ccc3[C@@]3(C1)[C@@H]2CCCN3C(=O)CCN(C)CCCCCCCCCCCCN(C)CCC(=O)N1CCC[C@@H]2[C@H]3C=C(C)C[C@]21c1ccc(=O)[nH]c1C3`, the concentration for half-maximal inhibition (IC50) in assay [1] came to 23.1 nM; in assay [2] it was 88400 nM. The Ratio IC50 in assay [3] was determined as 3830.
`CC1=C[C@H]2Cc3[nH]c(=O)ccc3[C@@]3(C1)[C@@H]2CCCN3C(=O)CN(C)CCCCCCN(C)CC(=O)N1CCC[C@@H]2[C@H]3C=C(C)C[C@]21c1ccc(=O)[nH]c1C3`: the IC50 in assay [1] turned out to be 76.2 nM; in assay [2], 64500 nM. For the same molecule, in assay [3], the Ratio IC50 turned out to be 846.
`CC1=C[C@H]2Cc3[nH]c(=O)ccc3[C@@]3(C1)[C@@H]2CCCN3C(=O)CN(C)CCN(C)CC(=O)N1CCC[C@@H]2[C@H]3C=C(C)C[C@]21c1ccc(=O)[nH]c1C3` showed a half-inhibitory concentration (IC50) in assay [1] of 1020 nM.
Same read-out and setting: next, `CC1=C[C@H]2Cc3[nH]c(=O)ccc3[C@@]3(C1)[C@@H]2CCCN3C(=O)CN(C)CCCCCCCCCCN(C)Cc1ccccn1`: 42 nM.
Turning to `CC1=C[C@H]2Cc3[nH]c(=O)ccc3[C@@]3(C1)[C@@H]2CCCN3C(=O)CCN(C)CCCCCCCCN(C)CCC(=O)N1CCC[C@@H]2[C@H]3C=C(C)C[C@]21c1ccc(=O)[nH]c1C3`, the figures for the half-inhibitory concentration (IC50) in assay [1] and in assay [2] were 18.5 nM and 63000 nM, respectively. The Ratio IC50 in assay [3] stood at 3400.
`COc1ccccc1CN(C)CCCCCCCCCCCCN(C)CC(=O)N1CCC[C@@H]2[C@H]3C=C(C)C[C@]21c1ccc(=O)[nH]c1C3`: in assay [1], the half-maximal inhibitory concentration (IC50) amounted to 62.2 nM. This counts as double-digit nanomolar.
With `COc1ccccc1CN(C)CCCCCCCCCCN(C)CC(=O)N1CCC[C@@H]2[C@H]3C=C(C)C[C@]21c1ccc(=O)[nH]c1C3`, the IC50 was 21.1 nM in assay [1] and 8650 nM in assay [2]. For the same molecule, the Ratio IC50 in assay [3] was found to be 410.
For the molecule `CC1=C[C@H]2Cc3[nH]c(=O)ccc3[C@@]3(C1)[C@@H]2CCCN3C(=O)CCN1CCN(CCC(=O)N2CCC[C@@H]3[C@H]4C=C(C)C[C@]32c2ccc(=O)[nH]c2C4)CC1`, the 50% inhibitory concentration (IC50) in assay [1] was found to be 170 nM.
Turning to `CC1=C[C@H]2Cc3[nH]c(=O)ccc3[C@@]3(C1)[C@@H]2CCCN3C(=O)CN(C)CCCCCCN(C)Cc1cccc2ccccc12`, in assay [1], half-maximal inhibition (IC50) was put at 124 nM.
On the same count and under the same terms, for `CCCN(CC(=O)N1CCC[C@@H]2[C@H]3C=C(C)C[C@]21c1ccc(=O)[nH]c1C3)CC(=O)n1c2c(ccc1=O)[C@@]13CC(C)=C[C@@H](C2)[C@H]1CCCN3` the value was 157 nM; for `CC1=C[C@H]2Cc3[nH]c(=O)ccc3[C@@]3(C1)[C@@H]2CCCN3CCCN1CCCN(CCCN2CCC[C@@H]3[C@H]4C=C(C)C[C@]32c2ccc(=O)[nH]c2C4)CC1`, 332 nM.
`CC1=C[C@H]2Cc3[nH]c(=O)ccc3[C@@]3(C1)[C@@H]2CCCN3C(=O)CN(C)CCCCCCCCCCCCN(C)Cc1ccc(F)cc1`: the IC50 in assay [1] worked out at 309 nM.
Still for that read-out and setting: for `CC1=C[C@H]2Cc3[nH]c(=O)ccc3[C@@]3(C1)[C@@H]2CCCN3C(=O)CN(C)CCCCCCCCN(C)Cc1ccc(F)cc1` the value was 56.5 nM.
Regarding `CC1=C[C@H]2Cc3[nH]c(=O)ccc3[C@@]3(C1)[C@@H]2CCCN3C(=O)CN(C)CCCCCCCCCCN(C)Cc1cccnc1`, the IC50 in assay [2] was 12900 nM.
Take `CC1=C[C@H]2Cc3[nH]c(=O)ccc3[C@@]3(C1)[C@@H]2CCCN3C(=O)CN(C)CCCCCCCCN(C)Cc1ccccn1`: the IC50 in assay [1] stood at 41.2 nM. This lies in the double-digit nanomolar range.
In turn, `CC1=C[C@H]2Cc3[nH]c(=O)ccc3[C@@]3(C1)[C@@H]2CCCN3C(=O)CN(C)CCCCCCCCCCN(C)Cc1cccc2ccccc12` gave an IC50 in assay [1] of 121 nM.
With `CC1=C[C@H]2Cc3[nH]c(=O)ccc3[C@@]3(C1)[C@@H]2CCCN3C(=O)CN(C)CCCCCCCCCCN(C)Cc1ccc(F)cc1`, the IC50 in assay [1] turned out to be 52 nM; in assay [2], 3480 nM. Also, the Ratio IC50 in assay [3] was found to be 67.
As to `CC1=C[C@H]2Cc3[nH]c(=O)ccc3[C@@]3(C1)[C@@H]2CCCN3CCN(C)CCCCCCCCN(C)CCN1CCC[C@@H]2[C@H]3C=C(C)C[C@]21c1ccc(=O)[nH]c1C3`, the IC50 in assay [1] is 20.1 nM.
With `CC1=C[C@H]2Cc3[nH]c(=O)ccc3[C@@]3(C1)[C@@H]2CCCN3C(=O)CN1CCN(CC(=O)N2CCC[C@@H]3[C@H]4C=C(C)C[C@]32c2ccc(=O)[nH]c2C4)CC1`, the Ratio IC50 in assay [3] was over 157.
Take `CC1=C[C@H]2Cc3[nH]c(=O)ccc3[C@@]3(C1)[C@@H]2CCCN3C(=O)CN(C)CCCCCCCCCCCCN(C)Cc1ccccn1`: in assay [1], the IC50 came to 65.8 nM.
The same measure, in the same setting: for `CC1=C[C@H]2Cc3[nH]c(=O)ccc3[C@@]3(C1)[C@@H]2CCCN3C(=O)CN(C)CCCCCCCCCCN(C)Cc1ccncc1` the value was 50 nM; for `CCCN(CCN1CCC[C@@H]2[C@H]3C=C(C)C[C@]21c1ccc(=O)[nH]c1C3)CCN1CCC[C@@H]2[C@H]3C=C(C)C[C@]21c1ccc(=O)[nH]c1C3`, 1010 nM.

Broadly, the IC50 is the point on the concentration scale where inhibition reaches its midpoint.
